“And” between values parts separate entries of the source, which are not always exact repeats. Equal values may be shown once.
Legend:
Fibroblast = assay: Multiplex assay against human fibroblast; assay type: toxicity, cell-based; conditions: number of replicates 2
Summary of the method: (§1)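 With compound added, live cells were imaged on a CQ1 microscope at 37°C and 5% CO2; staining with Hoechst33342, BioTracker Green Microtubule Cytoskeleton Dye, MitoTracker Red and Annexin V Alexa Fluor 680 had been done at seeding. The CellPathfinder machine-learning gating scheme split cells into Hoechst high-intensity objects or normal cells, normal cells into healthy, pyknosed or fragmented nuclei, and pyknosed cells into mitotic or apoptotic. The tubulin, mitochondrial-mass and membrane-permeability phenotypes are per cents of healthy-nucleus cells.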

HEK-293T = assay: Multiplex assay against HEK293T; assay type: toxicity, cell-based; conditions: human, number of replicates 2; summary of the method: as §1
[1] = 12 h, 1 µM, compound concentration 1 uM
[2] = 12 h, 10 µM, compound concentration 10 uM
[3] = 24 h, 1 µM, compound concentration 1 uM
[4] = 24 h, 10 µM, compound concentration 10 uM
[5] = 48 h, 1 µM, compound concentration 1 uM
[6] = 48 h, 10 µM, compound concentration 10 uM

SMILES: CN(C)C/C=C/C(=O)Nc1cc2c(Nc3ccc(F)c(Cl)c3)ncnc2cc1OC[C@@H]1CCCO1
- Population Apoptotic (%) (Fibroblast; [1]): 31% and 30%
- Population Fragmented Nuclei (%) (Fibroblast; [1]): 16% and 20%
- Population Healthy Nuclei (%) (Fibroblast; [1]): 57% and 60%
- Population Hoechst High Intensity Objects (%) (Fibroblast; [1]): 0%
- Population Membrane Permeable-Phenotype (%) (Fibroblast; [1]): 14% and 13%
- Population Mitochondria Different-Phenotype (%) (Fibroblast; [1]): 0% and 1%
- Population Mitotic Cells (%) (Fibroblast; [1]): 68% and 69%
- Population Normal (%) (Fibroblast; [1]): 99% and 100%
- Population Pyknosed Nuclei (%) (Fibroblast; [1]): 26% and 18%
- Population Tubulin-Different-Phenotype (%) (Fibroblast; [1]): 67% and 54%
- Total Cell Count (Fibroblast; [1]): 169 and 229
- Population Apoptotic (%) (Fibroblast; [2]): 40% and 32%
- Population Fragmented Nuclei (%) (Fibroblast; [2]): 12% and 15%
- Population Healthy Nuclei (%) (Fibroblast; [2]): 41% and 47%
- Population Hoechst High Intensity Objects (%) (Fibroblast; [2]): 1% and 3%
- Population Membrane Permeable-Phenotype (%) (Fibroblast; [2]): 46% and 40%
- Population Mitochondria Different-Phenotype (%) (Fibroblast; [2]): 9% and 11%
- Population Mitotic Cells (%) (Fibroblast; [2]): 59% and 67%
- Population Normal (%) (Fibroblast; [2]): 98% and 96%
- Population Pyknosed Nuclei (%) (Fibroblast; [2]): 46% and 36%
- Population Tubulin-Different-Phenotype (%) (Fibroblast; [2]): 78% and 88%
- Total Cell Count (Fibroblast; [2]): 181 and 317
- Population Apoptotic (%) (Fibroblast; [3]): 50% and 67%
- Population Fragmented Nuclei (%) (Fibroblast; [3]): 14% and 20%
- Population Healthy Nuclei (%) (Fibroblast; [3]): 65% and 66%
- Population Hoechst High Intensity Objects (%) (Fibroblast; [3]): 0%
- Population Membrane Permeable-Phenotype (%) (Fibroblast; [3]): 6% and 8%
- Population Mitochondria Different-Phenotype (%) (Fibroblast; [3]): 2% and 5%
- Population Mitotic Cells (%) (Fibroblast; [3]): 50% and 32%
- Population Normal (%) (Fibroblast; [3]): 99% and 100%
- Population Pyknosed Nuclei (%) (Fibroblast; [3]): 19% and 13%
- Population Tubulin-Different-Phenotype (%) (Fibroblast; [3]): 69% and 51%
- Total Cell Count (Fibroblast; [3]): 155 and 235
- Population Apoptotic (%) (Fibroblast; [4]): 68% and 65%
- Population Fragmented Nuclei (%) (Fibroblast; [4]): 17% and 13%
- Population Healthy Nuclei (%) (Fibroblast; [4]): 27% and 29%
- Population Hoechst High Intensity Objects (%) (Fibroblast; [4]): 2% and 6%
- Population Membrane Permeable-Phenotype (%) (Fibroblast; [4]): 27% and 28%
- Population Mitochondria Different-Phenotype (%) (Fibroblast; [4]): 45% and 47%
- Population Mitotic Cells (%) (Fibroblast; [4]): 31% and 34%
- Population Normal (%) (Fibroblast; [4]): 97% and 93%
- Population Pyknosed Nuclei (%) (Fibroblast; [4]): 54% and 56%
- Population Tubulin-Different-Phenotype (%) (Fibroblast; [4]): 80% and 77%
- Total Cell Count (Fibroblast; [4]): 147 and 216
- Population Apoptotic (%) (Fibroblast; [5]): 72% and 80%
- Population Fragmented Nuclei (%) (Fibroblast; [5]): 15% and 23%
- Population Healthy Nuclei (%) (Fibroblast; [5]): 68% and 64%
- Population Hoechst High Intensity Objects (%) (Fibroblast; [5]): 0% and 1%
- Population Membrane Permeable-Phenotype (%) (Fibroblast; [5]): 5% and 3%
- Population Mitochondria Different-Phenotype (%) (Fibroblast; [5]): 11% and 5%
- Population Mitotic Cells (%) (Fibroblast; [5]): 28% and 20%
- Population Normal (%) (Fibroblast; [5]): 100% and 98%
- Population Pyknosed Nuclei (%) (Fibroblast; [5]): 15% and 11%
- Population Tubulin-Different-Phenotype (%) (Fibroblast; [5]): 55% and 42%
- Total Cell Count (Fibroblast; [5]): 157 and 217
- Population Apoptotic (%) (Fibroblast; [6]): 89% and 84%
- Population Fragmented Nuclei (%) (Fibroblast; [6]): 27% and 18%
- Population Healthy Nuclei (%) (Fibroblast; [6]): 24% and 32%
- Population Hoechst High Intensity Objects (%) (Fibroblast; [6]): 5% and 14%
- Population Membrane Permeable-Phenotype (%) (Fibroblast; [6]): 36% and 40%
- Population Mitochondria Different-Phenotype (%) (Fibroblast; [6]): 50% and 42%
- Population Mitotic Cells (%) (Fibroblast; [6]): 10% and 15%
- Population Normal (%) (Fibroblast; [6]): 94% and 85%
- Population Pyknosed Nuclei (%) (Fibroblast; [6]): 47% and 48%
- Population Tubulin-Different-Phenotype (%) (Fibroblast; [6]): 76%
- Total Cell Count (Fibroblast; [6]): 128 and 187
- Population Apoptotic (%) (HEK-293T; [1]): 39% and 48%
- Population Fragmented Nuclei (%) (HEK-293T; [1]): 3% and 2%
- Population Healthy Nuclei (%) (HEK-293T; [1]): 83% and 85%
- Population Hoechst High Intensity Objects (%) (HEK-293T; [1]): 7% and 8%
- Population Membrane Permeable-Phenotype (%) (HEK-293T; [1]): 4% and 5%
- Population Mitochondria Different-Phenotype (%) (HEK-293T; [1]): 32% and 29%
- Population Mitotic Cells (%) (HEK-293T; [1]): 60% and 51%
- Population Normal (%) (HEK-293T; [1]): 92% and 91%
- Population Pyknosed Nuclei (%) (HEK-293T; [1]): 13% and 12%
- Population Tubulin-Different-Phenotype (%) (HEK-293T; [1]): 94% and 91%
- Total Cell Count (HEK-293T; [1]): 593 and 650
- Population Apoptotic (%) (HEK-293T; [2]): 72% and 76%
- Population Fragmented Nuclei (%) (HEK-293T; [2]): 2% and 4%
- Population Healthy Nuclei (%) (HEK-293T; [2]): 75% and 78%
- Population Hoechst High Intensity Objects (%) (HEK-293T; [2]): 20% and 28%
- Population Membrane Permeable-Phenotype (%) (HEK-293T; [2]): 2% and 4%
- Population Mitochondria Different-Phenotype (%) (HEK-293T; [2]): 73% and 75%
- Population Mitotic Cells (%) (HEK-293T; [2]): 27% and 23%
- Population Normal (%) (HEK-293T; [2]): 79% and 71%
- Population Pyknosed Nuclei (%) (HEK-293T; [2]): 21% and 17%
- Population Tubulin-Different-Phenotype (%) (HEK-293T; [2]): 60% and 66%
- Total Cell Count (HEK-293T; [2]): 256 and 344
- Population Apoptotic (%) (HEK-293T; [3]): 57% and 51%
- Population Fragmented Nuclei (%) (HEK-293T; [3]): 6% and 5%
- Population Healthy Nuclei (%) (HEK-293T; [3]): 87% and 86%
- Population Hoechst High Intensity Objects (%) (HEK-293T; [3]): 8%

— ChEMBL document CHEMBL5303300, “EUbOPEN Chemogenomics Library - Multiplex” (2023)
